The record followed here is ChEMBL document CHEMBL1140836, “Hybrid angiogenesis inhibitors: synthesis and biological evaluation of bifunctional compounds based on 1-deoxynojirimycin and aryl-1,2,3-triazoles” (Bioorg Med Chem Lett, 2008).

pIC50: −log10 of the molar value. Calls of active or inactive are those of the source. No cut-off for these calls is given here.

One assay has as its target T1, Alpha-glucosidase (Geobacillus stearothermophilus, UniProt P94451).
T1 sequence (P94451 whole entry): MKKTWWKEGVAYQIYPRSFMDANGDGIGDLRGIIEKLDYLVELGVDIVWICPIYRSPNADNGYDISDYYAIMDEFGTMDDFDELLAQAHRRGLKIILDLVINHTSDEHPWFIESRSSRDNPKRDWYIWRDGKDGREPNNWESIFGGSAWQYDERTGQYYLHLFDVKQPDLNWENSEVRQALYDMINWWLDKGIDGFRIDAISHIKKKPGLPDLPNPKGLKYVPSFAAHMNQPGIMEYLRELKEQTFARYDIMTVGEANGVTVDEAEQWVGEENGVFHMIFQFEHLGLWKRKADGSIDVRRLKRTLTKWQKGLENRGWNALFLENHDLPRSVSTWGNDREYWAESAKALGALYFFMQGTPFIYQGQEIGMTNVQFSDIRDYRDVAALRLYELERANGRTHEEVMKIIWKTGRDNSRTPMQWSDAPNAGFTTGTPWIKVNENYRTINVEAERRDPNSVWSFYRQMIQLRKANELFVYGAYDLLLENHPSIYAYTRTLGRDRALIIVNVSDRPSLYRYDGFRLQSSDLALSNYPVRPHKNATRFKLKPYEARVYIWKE
As to the kind of experiment: (§1) Inhibition of alpha glucosidase from bacillus stearothermophilus.

Assay [1] relates to BAEC. Nature of the assay: Antiangiogenesis activity in bovine BAEC cells assessed as inhibition of tube formation on Matrigel at 0.2 mM. It is filed as functional, cell-based. The following applies: Bos taurus. Put shortly: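 BAECs pretreated with compound (0.2 mM) 24 h, harvested, 3 × 10⁴ cells/0.1 ml in RPMI 1640 with 10 ng/mL bFGF plus 0.2 mM compound (controls bFGF only), layered on growth factor–reduced Matrigel polymerized 1 h at 37 °C; 8 h at 37 °C, 5% CO₂. Tubes counted in at least five microscope fields, averaged per field; repeated at least twice.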

Assay [2] is described as follows: (§2) Growth inhibition of bovine BAEC by MTT assay. The format is functional, cell-based. As to conditions: Bos taurus. The method in brief: (§3)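 BAECs in RPMI 1640 with 10% heat-inactivated FBS, 3 × 10³ cells/well, seeded overnight, then exposed to compounds (10⁻⁶–10⁻³ M) for 48 h at 37 °C, 5% CO₂. MTT added to 0.5 mg/mL final, 3 h at 37 °C; formazan dissolved in DMSO, absorbance at 570 nm. Quadruplicate wells, experiments repeated at least twice; IC₅₀ determined.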

Assay [3] concerns the target Methionine aminopeptidase 2 (Homo sapiens) (UniProt P50579). As to the kind of experiment: Inhibition of MetAP2.
For assay [4], the target named is T2, Alpha-glucosidase (Geobacillus stearothermophilus) (UniProt P94451).
T2 sequence (whole entry): T1 sequence (P94451 whole entry)
The description is as §1.

The test system of assay [5] is BAEC. Described as §2. The format is functional, cell-based. As to conditions: Bos taurus. The method in brief:
as §3

Sequence of Methionine aminopeptidase 2 (Homo sapiens) (P50579 2-478 limits assumed): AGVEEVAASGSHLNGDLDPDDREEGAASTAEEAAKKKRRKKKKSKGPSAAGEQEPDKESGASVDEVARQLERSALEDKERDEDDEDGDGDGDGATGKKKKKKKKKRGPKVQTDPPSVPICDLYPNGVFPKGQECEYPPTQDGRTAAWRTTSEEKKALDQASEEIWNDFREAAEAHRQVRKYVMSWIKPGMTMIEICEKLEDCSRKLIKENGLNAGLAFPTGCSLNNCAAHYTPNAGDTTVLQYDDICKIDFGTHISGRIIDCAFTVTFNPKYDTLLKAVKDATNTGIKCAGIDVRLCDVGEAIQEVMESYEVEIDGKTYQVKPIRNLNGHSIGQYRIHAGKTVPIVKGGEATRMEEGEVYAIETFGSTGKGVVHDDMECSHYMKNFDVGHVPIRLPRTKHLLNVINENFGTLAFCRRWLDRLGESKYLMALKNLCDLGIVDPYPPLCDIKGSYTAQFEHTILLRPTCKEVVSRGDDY

With `OC[C@@H]1[C@@H](O)[C@H](O)[C@@H](O)CN1CCCCOc1cccc(-c2cnn[nH]2)c1`, the negative logarithm of the IC50 (pIC50) (commonly −log10 of the IC50, conventionally taken in molar units) is 5.22 on Alpha-glucosidase and 3.10 in assay [2]. Moreover, the outcome with BAEC [1] was inactive.

Take `OC[C@@H]1[C@@H](O)[C@H](O)[C@@H](O)CN1CCCCCCOc1cccc(-c2cnn[nH]2)c1`: the negative-log IC50 (pIC50) against Alpha-glucosidase is 5.62; in assay [2], 3.21. Besides, in the assay on BAEC [1], the result was inactive.

Take `COc1cccc(-c2cnn[nH]2)c1`: the result in assay [3] was Active. Besides, the result in assay [4] was inactive. Also, the pIC50 in assay [2] is 3.46.

Turning to `OC[C@H]1NC[C@H](O)[C@@H](O)[C@@H]1O`, the outcome with BAEC [5] was inactive.

Take `OC[C@@H]1[C@@H](O)[C@H](O)[C@@H](O)CN1CCCCCCCCOc1cccc(-c2cnn[nH]2)c1`: the pIC50 against Alpha-glucosidase was 5.94; in assay [2], 3.98.
